The source made the active and inactive calls. The rule behind the calls is not given here.
Legend:
M21 [1] = experiment: Inhibition of nuclear translocation of thioredoxin 1 in human M21 cells at 10 uM after 18 hrs by immunocytochemistry; format: functional, cell-based
Procedure, shortened: (§1)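 M21 cells seeded on fibronectin-coated coverslips, held 18 h at 37 °C, then treated with compounds (5–50 µM; reference agents 0.1–40 µM) or 0.1% DMSO. Fixed in 3.7% formaldehyde, permeabilized with 0.1% saponin, and blocked in 3% BSA. Stained 1 h at 37 °C with anti-thioredoxin-1 monoclonal (1/200), then with Alexa-488 anti-mouse IgG plus DAPI for nuclei.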

M21 [2] = experiment: Inhibition of nuclear translocation of thioredoxin 1 in human M21 cells at 25 uM after 18 hrs by immunocytochemistry; format: functional, cell-based; procedure, shortened: as §1
M21 [3] = experiment: Inhibition of nuclear translocation of thioredoxin 1 in human M21 cells at 50 uM after 18 hrs by immunocytochemistry; format: functional, cell-based; procedure, shortened: as §1
HT-29 = experiment: Growth inhibition of human HT29 cells after 48 hrs by sulforhodamine B assay; format: functional; conditions: HT-29, 48 h
Procedure, shortened: (§2)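 NCI-style sulforhodamine B assay. HT-29 (5×10³), M21 or MCF-7 (3.5×10³) cells were grown 24 h, then given DMSO-solubilized drug at 100 to 0.7 µM final (DMSO <0.5%) for 48 h. Fixed in cold 10% TCA, stained with 0.1% SRB, read at 585 nm after subtracting a day-0 plate. Inhibition is relative to DMSO controls; GI50 from at least triplicate runs.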

M21 [4] = experiment: Growth inhibition of human M21 cells after 48 hrs by sulforhodamine B assay; format: functional; conditions: M21, 48 h; procedure, shortened: as §2
MCF7 [5] = experiment: Growth inhibition of human MCF7 cells after 48 hrs by sulforhodamine B assay; format: functional; conditions: MCF7, 48 h; procedure, shortened: as §2
M21 [6] = experiment: Inhibition of nuclear translocation of thioredoxin 1 in human M21 cells at 0.1 uM after 18 hrs by immunocytochemistry; format: functional, cell-based; procedure, shortened: as §1
MCF7 [7] = experiment: Cell cycle arrest in human MCF7 cells assessed as G2/M phase accumulation at 2 times GI50 after 24 hrs by flow cytometry; format: functional
MCF7 [8] = experiment: Cell cycle arrest in human MCF7 cells assessed as […] phase accumulation at 2 times GI50 after 24 hrs by flow cytometry; format: functional
MCF7 [9] = experiment: Cell cycle arrest in human MCF7 cells assessed as S phase accumulation at 2 times GI50 after 24 hrs by flow cytometry; format: functional

## Cc1ccc(NC2=NCCO2)cc1C
M21 [1]
  Activity: Active

## O=C(NCCCl)Nc1ccc(Oc2ccccc2)cc1
M21 [1]
  Activity: inactive
M21 [2]
  Activity: inactive

## Cc1ccc(NC(=O)NCCCl)cc1C
M21 [1]
  Activity: inactive
M21 [2]
  Activity: inactive

## O=C(NCCCl)Nc1cccc(OCc2ccccc2)c1
M21 [3]
  Activity: inactive
M21 [1]
  Activity: inactive
HT-29
  GI50: 2.9 µM
M21 [4]
  GI50: 6.5 µM
MCF7 [5]
  GI50: 10 µM

## O=C(NCCCl)Nc1ccc2ccccc2c1
M21 [3]
  Activity: Active
M21 [1]
  Activity: Active

## CC(=O)O[C@H]1C(=O)[C@@]2(C)[C@H]([C@H](OC(=O)c3ccccc3)[C@]3(O)C[C@H](OC(=O)[C@H](O)[C@@H](NC(=O)c4ccccc4)c4ccccc4)C(C)=C1C3(C)C)[C@]1(OC(C)=O)CO[C@@H]1C[C@@H]2O
M21 [6]
  Activity: inactive

## COc1cc2c(c(OC)c1OC)-c1ccc(OC)c(=O)cc1[C@@H](NC(C)=O)CC2 [COLCHICINE]
M21 [6]
  Activity: inactive
MCF7 [7]
  Activity: 62%
MCF7 [8]
  Activity: 19%
MCF7 [9]
  Activity: 19%

## O=C(NCCCl)Nc1ccc(OC2CCCC2)cc1
MCF7 [7]
  Activity: 9%
M21 [3]
  Activity: Active
MCF7 [8]
  Activity: 72%
MCF7 [9]
  Activity: 19%

## O=C(NCCCl)Nc1ccc(OC2CCCCCC2)cc1
MCF7 [7]
  Activity: 6%
M21 [3]
  Activity: Active
MCF7 [8]
  Activity: 75%
MCF7 [9]
  Activity: 19%

## O=C(NCCCl)Nc1cccc(OC2CCCCCC2)c1
MCF7 [7]
  Activity: 6%
M21 [3]
  Activity: Active
MCF7 [8]
  Activity: 72%
MCF7 [9]
  Activity: 22%

## CC[C@]1(O)C[C@@H]2CN(CCc3c([nH]c4ccccc34)[C@@](C(=O)OC)(c3cc4c(cc3OC)N(C)[C@H]3[C@@](O)(C(=O)OC)[C@H](OC(C)=O)[C@]5(CC)C=CCN6CC[C@]43[C@@H]65)C2)C1
M21 [6]
  Activity: inactive

## O=C(NCCCl)Nc1ccc(OC2CCCCC2)cc1
MCF7 [7]
  Activity: 14%
M21 [3]
  Activity: Active
MCF7 [8]
  Activity: 57%
MCF7 [9]
  Activity: 29%

## O=C(NCCCl)Nc1ccc(I)cc1
MCF7 [7]
  Activity: 42%
M21 [3]
  Activity: Active
M21 [1]
  Activity: Active
MCF7 [8]
  Activity: 25%
MCF7 [9]
  Activity: 33%

## CC(C)(C)c1ccc(NC(=O)NCCCl)cc1
MCF7 [7]
  Activity: 58%
M21 [3]
  Activity: inactive
M21 [1]
  Activity: inactive
MCF7 [8]
  Activity: 17%
MCF7 [9]
  Activity: 24%
